pIC50: −log10 of the molar value.
What was measured:
[1] = target: Glutamate receptor ionotropic, NMDA 2C (Rattus norvegicus, UniProt Q00961); assay: (§1) Compound was tested for its affinity towards PCP receptor in rat brain membrane [3H]MK-801 as radioligand; type: cell membranes
[2] = target: T1, D(2) dopamine receptor (Rattus norvegicus, UniProt P61169); assay: Compound was tested for its binding affinity towards dopamine receptor D2 by using [3H]domperidone as radioligand
Summary of the method: (§2)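 Rat striatal membranes from frozen tissue, washed and resuspended in 50 mM Tris-HCl with 120 mM NaCl, 5 mM KCl, 2 mM CaCl2, 1 mM MgCl2 (pH 7.4 at 37 °C). Competition binding used [3H]SCH-23390 for D1 and [3H]domperidone for D2. IC50 ± SEM from duplicate or triplicate determinations.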

[3] = target: T1, D(2) dopamine receptor; assay: Compound was tested for its binding affinity towards Dopamine receptor D2 by using [3H]domperidone as radioligand
[4] = target: T2, D(1A) dopamine receptor (Rattus norvegicus, UniProt P18901); assay: Binding affinity towards Dopamine receptor D1 in rat membranes using [3H]SCH-23390 as radioligand; type: cell membranes
T2 sequence (P18901 whole entry): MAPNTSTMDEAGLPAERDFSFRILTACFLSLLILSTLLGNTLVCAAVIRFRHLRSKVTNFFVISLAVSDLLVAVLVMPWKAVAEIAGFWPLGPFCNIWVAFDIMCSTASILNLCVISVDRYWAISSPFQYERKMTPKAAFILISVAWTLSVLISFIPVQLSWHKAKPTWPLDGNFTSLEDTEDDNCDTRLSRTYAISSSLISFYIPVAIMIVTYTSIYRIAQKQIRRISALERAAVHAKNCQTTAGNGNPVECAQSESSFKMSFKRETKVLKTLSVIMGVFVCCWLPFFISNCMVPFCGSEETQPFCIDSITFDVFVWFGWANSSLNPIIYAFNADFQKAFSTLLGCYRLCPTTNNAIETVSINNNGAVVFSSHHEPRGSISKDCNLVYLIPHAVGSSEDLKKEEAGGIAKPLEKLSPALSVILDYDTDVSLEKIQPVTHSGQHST

[5] = target: T2, D(1A) dopamine receptor; assay: Binding affinity determined in radioreceptor binding assay by using [3H]SCH-23390 radioligand against dopamine receptor D1; summary of the method: as §2
[6] = species: Rattus norvegicus; assay: as §1

T1 sequence (P61169 whole entry): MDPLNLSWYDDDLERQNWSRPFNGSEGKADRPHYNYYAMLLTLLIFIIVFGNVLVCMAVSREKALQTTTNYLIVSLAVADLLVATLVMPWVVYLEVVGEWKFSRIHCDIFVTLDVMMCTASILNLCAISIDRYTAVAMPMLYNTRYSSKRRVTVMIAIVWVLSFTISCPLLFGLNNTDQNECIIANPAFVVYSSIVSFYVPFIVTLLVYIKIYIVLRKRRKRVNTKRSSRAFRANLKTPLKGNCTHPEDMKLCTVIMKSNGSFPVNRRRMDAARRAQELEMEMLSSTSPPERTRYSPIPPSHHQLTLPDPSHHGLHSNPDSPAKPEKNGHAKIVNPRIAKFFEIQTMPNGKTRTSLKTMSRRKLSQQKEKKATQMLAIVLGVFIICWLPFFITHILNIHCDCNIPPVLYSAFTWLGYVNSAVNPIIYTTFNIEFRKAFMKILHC
Glutamate receptor ionotropic, NMDA 2C, sequence (Q00961 whole entry): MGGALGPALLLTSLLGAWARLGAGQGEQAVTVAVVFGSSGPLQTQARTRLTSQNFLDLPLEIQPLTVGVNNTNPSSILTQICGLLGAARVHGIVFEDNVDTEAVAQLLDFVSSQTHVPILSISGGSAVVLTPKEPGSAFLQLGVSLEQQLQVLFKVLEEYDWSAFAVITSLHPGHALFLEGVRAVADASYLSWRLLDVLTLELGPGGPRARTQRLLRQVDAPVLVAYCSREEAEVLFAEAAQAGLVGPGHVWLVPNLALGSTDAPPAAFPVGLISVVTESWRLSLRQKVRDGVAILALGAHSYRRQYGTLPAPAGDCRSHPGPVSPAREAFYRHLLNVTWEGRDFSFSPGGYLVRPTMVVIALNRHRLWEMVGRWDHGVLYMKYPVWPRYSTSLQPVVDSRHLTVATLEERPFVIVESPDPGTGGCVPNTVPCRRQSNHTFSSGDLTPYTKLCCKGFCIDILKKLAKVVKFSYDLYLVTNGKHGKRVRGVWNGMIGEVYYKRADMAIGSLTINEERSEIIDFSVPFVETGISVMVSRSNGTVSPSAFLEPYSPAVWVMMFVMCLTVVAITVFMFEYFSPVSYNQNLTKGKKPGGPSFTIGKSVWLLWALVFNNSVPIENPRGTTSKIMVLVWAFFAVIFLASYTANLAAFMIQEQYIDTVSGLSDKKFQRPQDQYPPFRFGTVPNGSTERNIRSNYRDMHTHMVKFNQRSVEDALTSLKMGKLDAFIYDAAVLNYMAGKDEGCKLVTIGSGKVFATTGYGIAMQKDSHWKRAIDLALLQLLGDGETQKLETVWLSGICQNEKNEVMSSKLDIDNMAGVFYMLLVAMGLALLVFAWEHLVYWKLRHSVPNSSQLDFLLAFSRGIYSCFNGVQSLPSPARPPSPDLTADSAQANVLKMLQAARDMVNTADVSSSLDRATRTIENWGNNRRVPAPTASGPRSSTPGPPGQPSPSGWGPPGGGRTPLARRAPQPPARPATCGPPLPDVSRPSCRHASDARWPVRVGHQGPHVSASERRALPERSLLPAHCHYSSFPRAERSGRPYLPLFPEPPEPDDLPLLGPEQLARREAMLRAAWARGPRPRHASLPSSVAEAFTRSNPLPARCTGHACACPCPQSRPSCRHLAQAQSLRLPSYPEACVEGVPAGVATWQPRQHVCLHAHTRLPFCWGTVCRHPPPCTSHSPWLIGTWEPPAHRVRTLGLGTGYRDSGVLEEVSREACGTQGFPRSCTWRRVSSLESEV

| SMILES | pIC50 [1] | pIC50 [2] | pIC50 [3] | pIC50 [4] | pIC50 [5] | pIC50 [6] |
| --- | --- | --- | --- | --- | --- | --- |
| c1ccc(N2CCN(CCCc3ccc4ccccc4c3)CC2)cc1 | < 5.00 | 6.80 | – | – | – | – |
| c1ccc(CCCN2CCC(c3ccccc3)CC2)cc1 | < 5.00 | – | 6.47 | < 5.00 | – | – |
| c1ccc(CCCCCN2CCC(c3ccccc3)CC2)cc1 | < 5.00 | 6.68 | – | – | < 5.00 | – |
| OC1(c2ccccc2)CCN(CCCc2ccccc2)CC1 | – | – | 5.90 | < 5.00 | – | < 5.00 |
| c1ccc(CCCCN2CCC(c3ccccc3)CC2)cc1 | – | – | 6.78 | < 5.00 | – | < 5.00 |
| c1ccc(CCCCN2CCN(c3ccccc3)CC2)cc1 | < 5.00 | 7.35 | – | 5.55 | – | – |
